Common to all, as to type: functional
For assay [1], the system named is Staphylococcus aureus. The assay can be described thus: Antibacterial activity against standard Staphylococcus aureus after 20 hrs by agar dilution method. The essentials: (§1)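 Agar dilution MIC. The inoculum came from a seed culture in Sensitivity test broth. A 5 µl portion of a cell suspension of about 10^6 CFU/ml was inoculated onto Sensitivity disk agar supplemented with 5% horse blood. Plates were incubated at 37 °C for 20 h, then MIC was read.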

Assay [2] relates to Staphylococcus aureus. The assay can be described thus: Antibacterial activity against susceptible Staphylococcus aureus after 20 hrs by agar dilution method. In a few lines:
as §1
For orientation: In agar dilution, organisms are placed on agar that contains the substance at set levels.

The subject of assay [3] is Staphylococcus aureus. Kind of assay: Antibacterial activity against ermA-constitutive resistant Staphylococcus aureus after 20 hrs by agar dilution method. In a few lines:
as §1

The test system of assay [4] is Staphylococcus aureus. Kind of assay: Antibacterial activity against ermB-inducible resistant Staphylococcus aureus after 20 hrs by agar dilution method. The essentials: as §1
In assay [5] the test system is Staphylococcus aureus. The assay can be described thus: Antibacterial activity against ermC-inducible resistant Staphylococcus aureus after 20 hrs by agar dilution method. The essentials:
as §1

Assay [6] concerns Streptococcus pneumoniae. The assay can be described thus: Antibacterial activity against susceptible Streptococcus pneumoniae after 20 hrs by agar dilution method. The essentials:
(§2)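 MIC by agar dilution. Strains grown on blood agar plates for seed culture. About 5 µl of a suspension of roughly 10^6 CFU/ml spotted onto Sensitivity disk agar with 5% horse blood. Plates incubated at 37 °C for 20 h, then MIC read.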

Assay [7] concerns Streptococcus pneumoniae. Kind of assay: Antibacterial activity against ermB-constitutive resistant Streptococcus pneumoniae after 20 hrs by agar dilution method. In a few lines:
(§3)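 Agar dilution MIC. Streptococcal strains were pre-cultured on blood agar plates. A 5 µl portion of a cell suspension of about 10^6 CFU/ml was inoculated onto Sensitivity disk agar supplemented with 5% horse blood. Plates were incubated at 37 °C for 20 h, then MIC was read.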

Assay [8] deals with Streptococcus pneumoniae. The assay can be described thus: Antibacterial activity against ermB-inducible resistant Streptococcus pneumoniae after 20 hrs by agar dilution method. The essentials:
as §3

The subject of assay [9] is Streptococcus pneumoniae. The assay can be described thus: Antibacterial activity against mefE efflux-resistant Streptococcus pneumoniae after 20 hrs by agar dilution method. The essentials: as §3
The subject of assay [10] is Streptococcus pyogenes. The assay can be described thus: Antibacterial activity against ermB-constitutive resistant Streptococcus pyogenes after 20 hrs by agar dilution method. In a few lines:
as §3

Assay [11] relates to Streptococcus pyogenes. Kind of assay: Antibacterial activity against mefE efflux-resistant Streptococcus pyogenes after 20 hrs by agar dilution method. The essentials:
as §3

Assay [12] has as its system Moraxella catarrhalis. Kind of assay: Antibacterial activity against standard Moraxella catarrhalis after 20 hrs by agar dilution method. The essentials: as §2
The subject of assay [13] is Haemophilus influenzae. Kind of assay: Antibacterial activity against standard Haemophilus influenzae after 20 hrs by agar dilution method. The essentials: as §2
Assay [14] relates to Haemophilus influenzae. Kind of assay: Antibacterial activity against susceptible Haemophilus influenzae after 20 hrs by agar dilution method. In a few lines: as §2

≈ marks a conversion by molar mass, not a printed value.

As for `CCC(=O)O[C@@H]1CC(=O)O[C@H](C)C[C@@H]2OC(=O)N(CCCc3ccccc3)[C@@H]2/C=C/[C@H](OC(C)=O)[C@H](C)C[C@H](CC=O)[C@H](O[C@@H]2O[C@H](C)[C@@H](O[C@H]3C[C@@](C)(O)[C@@H](OC(=O)CC)[C@H](C)O3)[C@H](N(C)C)[C@H]2O)[C@H]1OC`, the MIC is 0.78 µg/mL (≈ 0.755 µM) in assay [1]; 0.78 µg/mL (≈ 0.755 µM) in assay [2]; above 100 µg/mL in assay [3]; 1.56 µg/mL (≈ 1.51 µM) in assay [4]; 0.78 µg/mL (≈ 0.755 µM) in assay [5]; 0.2 µg/mL (≈ 0.194 µM) in assay [6]. Also, the MIC in assay [7] is above 100 µg/mL; in assay [8], above 100 µg/mL; in assay [9], 0.2 µg/mL (≈ 0.194 µM); in [10] it was above 100 µg/mL; in assay [11] it was 0.2 µg/mL (≈ 0.194 µM); in assay [12], 1.56 µg/mL (≈ 1.51 µM). Besides, the MIC stood at 6.25 µg/mL (≈ 6.05 µM) in assay [13] and 100 µg/mL (≈ 96.8 µM) in assay [14].
Regarding `CCC(=O)O[C@@H]1CC(=O)O[C@H](C)C[C@@H]2OC(=O)N[C@@H]2/C=C/[C@H](OC(C)=O)[C@H](C)C[C@H](CC=O)[C@H](O[C@@H]2O[C@H](C)[C@@H](O[C@H]3C[C@@](C)(O)[C@@H](OC(=O)CC)[C@H](C)O3)[C@H](N(C)C)[C@H]2O)[C@H]1OC`, the MIC was 0.39 µg/mL (≈ 0.426 µM) in [1]; 0.39 µg/mL (≈ 0.426 µM) in assay [2]; above 100 µg/mL in assay [3]; 0.39 µg/mL (≈ 0.426 µM) in assay [4]; 0.78 µg/mL (≈ 0.852 µM) in [5]; 0.2 µg/mL (≈ 0.219 µM) in [6]. Moreover, the MIC in [7] was above 100 µg/mL; in [8], above 100 µg/mL; in assay [9] it was 0.2 µg/mL (≈ 0.219 µM); in assay [10], above 100 µg/mL; in [11] it was 0.2 µg/mL (≈ 0.219 µM); in assay [12], 0.39 µg/mL (≈ 0.426 µM). The MIC is 0.78 µg/mL (≈ 0.852 µM) in [13] and 6.25 µg/mL (≈ 6.83 µM) in assay [14].
Take `CCC(=O)O[C@@H]1CC(=O)O[C@H](C)C/C=C/C=C/[C@H](OC(C)=O)[C@H](C)C[C@H](CC=O)[C@H](O[C@@H]2O[C@H](C)[C@@H](O[C@H]3C[C@@](C)(O)[C@@H](OC(=O)CC)[C@H](C)O3)[C@H](N(C)C)[C@H]2O)[C@H]1OC`: the MIC in [1] is 0.39 µg/mL (≈ 0.456 µM); in assay [2] it was 0.39 µg/mL (≈ 0.456 µM); in assay [3], above 100 µg/mL; in [4], 0.39 µg/mL (≈ 0.456 µM); in assay [5] it was 0.78 µg/mL (≈ 0.911 µM); in assay [6] it was 0.2 µg/mL (≈ 0.234 µM). In addition, the MIC in [7] is above 100 µg/mL; in assay [8], 100 µg/mL (≈ 117 µM); in assay [9], 0.2 µg/mL (≈ 0.234 µM); in [10], above 100 µg/mL; in assay [11], 0.39 µg/mL (≈ 0.456 µM); in [12], 0.78 µg/mL (≈ 0.911 µM). Also, the MIC in assay [13] turned out to be 3.13 µg/mL (≈ 3.66 µM); in assay [14], 25 µg/mL (≈ 29.2 µM).
As to `CCC(=O)O[C@@H]1CC(=O)O[C@H](C)C[C@@H]2OC(=O)N(CCCCc3ccccc3)[C@@H]2/C=C/[C@H](OC(C)=O)[C@H](C)C[C@H](CC=O)[C@H](O[C@@H]2O[C@H](C)[C@@H](O[C@H]3C[C@@](C)(O)[C@@H](OC(=O)CC)[C@H](C)O3)[C@H](N(C)C)[C@H]2O)[C@H]1OC`, the MIC in [1] was 0.78 µg/mL (≈ 0.745 µM); in [2], 0.39 µg/mL (≈ 0.372 µM); in assay [3], above 100 µg/mL; in assay [4], 0.39 µg/mL (≈ 0.372 µM); in assay [5], 0.78 µg/mL (≈ 0.745 µM); in assay [6] it was 0.2 µg/mL (≈ 0.191 µM). Also, the MIC in assay [7] is above 100 µg/mL; in assay [8], 100 µg/mL (≈ 95.5 µM); in [9], 0.2 µg/mL (≈ 0.191 µM); in assay [10], above 100 µg/mL; in [11], 0.39 µg/mL (≈ 0.372 µM); in assay [12] it was 3.13 µg/mL (≈ 2.99 µM). The MIC is 6.25 µg/mL (≈ 5.97 µM) in assay [13] and above 100 µg/mL in [14].
